How the values were obtained:
[1] = target: Neuronal acetylcholine receptor; alpha4/beta2 (Rattus norvegicus, UniProt P09483+P12390); assay: Displacement of L-[3H]Nicotine from alpha4beta2 nAChR in rat brain homogenate by rapid filtration method; assay type: tissue-based
[2] = target: Neuronal acetylcholine receptor subunit alpha-7 (Rattus norvegicus) (UniProt Q05941); assay: Agonist activity at rat alpha7 nAChR expressed in Xenopus oocytes at 32 uM by two-electrode voltage clamp technique relative to nicotine; assay type: functional, cell-based; conditions: Oocyte
Chain of Neuronal acetylcholine receptor subunit alpha-7 (Rattus norvegicus) (Q05941 whole entry): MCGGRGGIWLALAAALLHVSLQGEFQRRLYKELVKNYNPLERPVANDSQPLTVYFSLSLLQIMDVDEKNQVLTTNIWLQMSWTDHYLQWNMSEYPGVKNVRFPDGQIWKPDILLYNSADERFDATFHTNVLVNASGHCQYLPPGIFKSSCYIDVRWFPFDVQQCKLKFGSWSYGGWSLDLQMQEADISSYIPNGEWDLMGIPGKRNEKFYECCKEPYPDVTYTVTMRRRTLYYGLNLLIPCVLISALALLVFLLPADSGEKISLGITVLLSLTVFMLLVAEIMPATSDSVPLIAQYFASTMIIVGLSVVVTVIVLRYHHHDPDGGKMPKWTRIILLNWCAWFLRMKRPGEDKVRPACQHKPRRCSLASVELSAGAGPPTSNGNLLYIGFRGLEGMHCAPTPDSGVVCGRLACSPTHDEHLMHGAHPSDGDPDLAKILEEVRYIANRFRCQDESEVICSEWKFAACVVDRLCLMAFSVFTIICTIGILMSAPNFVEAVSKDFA
Outline: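 Rat alpha7 nAChR cRNA (10–50 ng) injected into Xenopus oocytes defolliculated with collagenase (1.3 mg/mL, 3 h); oocytes kept in Barth's saline up to 2 weeks. Test compounds applied at 32 µM.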

[3] = target: Neuronal acetylcholine receptor subunit alpha-7 (Rattus norvegicus, UniProt Q05941); assay: Displacement of [125I]BTX from rat alpha7 nAChR expressed in rat GH4C1 cells; assay type: cell-based, GH4-C1
Chain of Neuronal acetylcholine receptor subunit alpha-7 (Q05941 whole entry): as above
Outline: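 GH₄C₁ cell binding with [¹²⁵I]-BTX; six-point dose–response curve in triplicate, values averaged.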

[4] = target: Neuronal acetylcholine receptor subunit alpha-3 (Homo sapiens, UniProt P32297); assay: Displacement of [3H]epibatidine from alpha3 nAChR in human IMR32 cells; assay type: cell-based, IMR-32
Chain of Neuronal acetylcholine receptor subunit alpha-3 (P32297 whole entry): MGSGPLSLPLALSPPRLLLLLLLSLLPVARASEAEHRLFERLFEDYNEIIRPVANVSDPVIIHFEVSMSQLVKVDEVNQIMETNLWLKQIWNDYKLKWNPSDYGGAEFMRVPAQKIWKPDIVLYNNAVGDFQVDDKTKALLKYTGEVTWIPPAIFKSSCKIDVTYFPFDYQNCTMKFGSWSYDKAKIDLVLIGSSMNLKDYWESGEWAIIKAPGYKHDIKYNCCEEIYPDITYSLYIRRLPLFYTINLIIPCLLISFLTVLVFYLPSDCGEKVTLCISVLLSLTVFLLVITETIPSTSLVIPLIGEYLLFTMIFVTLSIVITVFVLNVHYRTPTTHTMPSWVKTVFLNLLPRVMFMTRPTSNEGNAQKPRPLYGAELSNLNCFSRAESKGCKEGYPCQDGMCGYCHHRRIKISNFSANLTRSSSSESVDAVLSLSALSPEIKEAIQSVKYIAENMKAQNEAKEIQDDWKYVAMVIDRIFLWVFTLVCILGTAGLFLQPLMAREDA
Outline: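 IMR32 cell binding with [³H]-epibatidine; six-point dose–response curve in triplicate, values averaged.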

[5] = Plasma concentration in Sprague-Dawley rat at 5 mg/kg, sc after 1 hr; assay type: ADME, organism-based; set-up: dose 5 mg/kg, route subcutaneous
Outline: (§1)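 Male Sprague-Dawley rats (n = 3) given 5 mg/kg s.c.; brain, plasma and CSF levels assessed 1 h post dose.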

[6] = Octanol-aqueous buffer partition coefficient, log D at pH 7.4; assay type: physicochemical
[7] = Ratio of drug level in brain to plasma in Sprague-Dawley rat at 5 mg/kg, sc after 1 hr; assay type: ADME, organism-based; set-up: dose 5 mg/kg, route subcutaneous
Outline: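 Male Sprague-Dawley rats (n = 3) received a single subcutaneous dose of 5 mg/kg. Brain, plasma and CSF drug levels were assessed 1 h post dose, and the brain level was expressed relative to the plasma level.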

[8] = Aqueous solubility of the compound; assay type: physicochemical; conditions: buffer
[9] = Drug concentration in Sprague-Dawley rat brain at 5 mg/kg, sc after 1 hr; assay type: ADME, organism-based; set-up: dose 5 mg/kg, route subcutaneous; conditions: read-out: Drug uptake; outline: as §1
[10] = Intrinsic clearance in human liver microsomes at 1 uM at pH 7.4 after 30 mins; assay type: ADME, Microsome
Outline: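 Pooled liver microsomes in phosphate buffer pH 7.4, 1 μM substrate; sampled at 30 min.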

[11] = target: T1, 5-hydroxytryptamine receptor 3A (Homo sapiens, UniProt P46098); assay: Displacement of [3H]LY278584 from human 5HT3 receptor expressed in HEK293 cells; assay type: cell-based
T1 sequence (P46098 whole entry): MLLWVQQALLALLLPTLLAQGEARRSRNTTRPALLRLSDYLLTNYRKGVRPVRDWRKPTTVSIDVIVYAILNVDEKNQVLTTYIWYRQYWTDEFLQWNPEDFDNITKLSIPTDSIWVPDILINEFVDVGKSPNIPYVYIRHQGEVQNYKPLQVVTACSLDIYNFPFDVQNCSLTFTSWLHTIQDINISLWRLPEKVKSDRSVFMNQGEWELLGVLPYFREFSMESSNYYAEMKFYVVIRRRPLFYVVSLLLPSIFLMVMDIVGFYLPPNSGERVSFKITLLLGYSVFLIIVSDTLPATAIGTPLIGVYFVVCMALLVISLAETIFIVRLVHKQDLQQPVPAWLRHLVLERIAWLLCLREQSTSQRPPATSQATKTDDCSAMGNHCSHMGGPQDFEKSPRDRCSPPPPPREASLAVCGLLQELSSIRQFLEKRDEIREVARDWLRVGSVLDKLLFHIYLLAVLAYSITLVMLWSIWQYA
Outline: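 HEK293 cells expressing human 5-HT₃; [³H]-LY278584 binding, six-point dose–response curve in triplicate, values averaged.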

[12] = Drug concentration in Sprague-Dawley rat CSF at 5 mg/kg, sc after 1 hr; assay type: ADME, organism-based, Cerebrospinal fluid; set-up: dose 5 mg/kg, route subcutaneous; conditions: read-out: Drug uptake; outline: as §1
hERG (KCNH2) = hERG (KCNH2) (Homo sapiens, UniProt Q12809); assay: Displacement of [3H]dofetilide from human ERG expressed in HEK293 cells at 10 uM; assay type: cell-based; conditions: HEK293 cells expressing human ERG, probe [3H]dofetilide
Chain of hERG (KCNH2) (Q12809 whole entry): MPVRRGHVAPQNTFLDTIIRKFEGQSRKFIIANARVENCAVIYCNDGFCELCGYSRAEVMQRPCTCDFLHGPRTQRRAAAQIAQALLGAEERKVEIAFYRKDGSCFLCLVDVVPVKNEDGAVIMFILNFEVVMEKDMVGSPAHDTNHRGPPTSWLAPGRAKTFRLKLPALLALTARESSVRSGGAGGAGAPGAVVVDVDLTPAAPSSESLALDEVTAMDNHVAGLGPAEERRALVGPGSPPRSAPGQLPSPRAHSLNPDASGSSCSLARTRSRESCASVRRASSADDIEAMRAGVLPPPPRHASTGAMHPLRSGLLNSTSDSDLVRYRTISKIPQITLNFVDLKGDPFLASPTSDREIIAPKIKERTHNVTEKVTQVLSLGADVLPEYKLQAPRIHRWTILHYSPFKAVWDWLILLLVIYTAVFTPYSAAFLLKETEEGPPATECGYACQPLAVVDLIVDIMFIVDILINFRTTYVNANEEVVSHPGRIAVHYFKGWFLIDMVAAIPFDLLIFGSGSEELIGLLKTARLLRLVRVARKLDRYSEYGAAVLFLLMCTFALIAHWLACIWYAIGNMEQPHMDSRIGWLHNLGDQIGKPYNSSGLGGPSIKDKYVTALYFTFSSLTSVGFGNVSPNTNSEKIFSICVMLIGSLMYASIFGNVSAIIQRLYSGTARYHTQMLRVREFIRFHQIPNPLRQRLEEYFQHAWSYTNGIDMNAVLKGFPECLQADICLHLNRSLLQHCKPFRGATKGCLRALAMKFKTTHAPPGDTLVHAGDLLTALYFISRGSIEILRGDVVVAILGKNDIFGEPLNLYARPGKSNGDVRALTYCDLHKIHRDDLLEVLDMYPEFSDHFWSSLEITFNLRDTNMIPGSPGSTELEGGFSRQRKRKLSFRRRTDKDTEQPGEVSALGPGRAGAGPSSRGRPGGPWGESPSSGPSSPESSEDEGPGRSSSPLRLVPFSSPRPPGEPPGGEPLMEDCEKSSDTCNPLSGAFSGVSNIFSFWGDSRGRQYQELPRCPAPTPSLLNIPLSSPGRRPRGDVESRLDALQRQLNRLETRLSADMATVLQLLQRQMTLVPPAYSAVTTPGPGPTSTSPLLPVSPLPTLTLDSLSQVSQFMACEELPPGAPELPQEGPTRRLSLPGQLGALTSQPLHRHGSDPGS
Outline: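 Binding of [³H]dofetilide to hERG stably expressed in HEK293 cells; reported as percent inhibition of binding.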

Chain of Neuronal acetylcholine receptor; alpha4/beta2 (P09483 whole entry): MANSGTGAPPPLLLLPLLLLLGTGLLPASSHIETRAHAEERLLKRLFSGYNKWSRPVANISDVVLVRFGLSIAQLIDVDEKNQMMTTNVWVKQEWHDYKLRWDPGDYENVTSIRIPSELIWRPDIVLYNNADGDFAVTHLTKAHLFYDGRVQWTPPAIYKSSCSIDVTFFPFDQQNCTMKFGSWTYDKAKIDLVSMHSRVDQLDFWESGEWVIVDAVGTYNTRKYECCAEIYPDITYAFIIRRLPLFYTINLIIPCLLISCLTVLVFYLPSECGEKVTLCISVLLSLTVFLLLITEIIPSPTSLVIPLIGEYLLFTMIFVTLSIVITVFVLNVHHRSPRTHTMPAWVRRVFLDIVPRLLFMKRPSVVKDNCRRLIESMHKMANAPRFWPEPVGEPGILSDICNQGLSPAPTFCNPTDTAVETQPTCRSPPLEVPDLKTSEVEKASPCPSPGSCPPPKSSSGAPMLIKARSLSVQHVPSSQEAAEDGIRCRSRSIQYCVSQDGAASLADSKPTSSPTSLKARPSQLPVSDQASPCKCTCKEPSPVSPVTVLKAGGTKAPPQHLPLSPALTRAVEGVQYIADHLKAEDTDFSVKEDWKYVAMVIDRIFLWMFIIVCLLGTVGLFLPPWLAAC
Chain of Neuronal acetylcholine receptor; alpha4/beta2 (P12390 whole entry): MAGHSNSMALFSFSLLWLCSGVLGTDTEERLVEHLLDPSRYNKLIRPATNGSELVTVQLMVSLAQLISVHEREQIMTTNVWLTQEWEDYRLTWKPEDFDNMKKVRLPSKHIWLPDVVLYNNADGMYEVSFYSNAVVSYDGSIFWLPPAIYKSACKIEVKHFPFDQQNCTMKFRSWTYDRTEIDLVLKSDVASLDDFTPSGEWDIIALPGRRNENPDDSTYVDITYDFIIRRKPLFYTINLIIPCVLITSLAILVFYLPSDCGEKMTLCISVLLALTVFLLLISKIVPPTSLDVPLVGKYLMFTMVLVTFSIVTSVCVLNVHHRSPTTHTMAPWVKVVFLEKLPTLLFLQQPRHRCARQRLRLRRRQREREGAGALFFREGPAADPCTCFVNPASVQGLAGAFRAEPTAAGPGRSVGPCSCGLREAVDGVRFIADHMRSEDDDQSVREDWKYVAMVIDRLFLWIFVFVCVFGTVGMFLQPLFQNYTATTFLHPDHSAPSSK

Compound | IC50 [1] [µM] | Activity [2] [%] | Ki [3] [nM] | also measured
O=C(Oc1ccc(Cl)cc1)N1CCN2CCC1CC2 | > 5 | 145 | 79 | IC50 [4]: > 5 µM
C[C@@H]1CN(C(=O)Oc2ccc(Br)cc2)C[C@H](C)N1 | – | < 0.1 | > 5000 | –
C[C@@H]1CN(C(=O)Oc2ccc(Br)cc2)[C@@H](C)CN1 | – | – | > 5000 | –
O=c1c(Br)ccc2n1C[C@@H]1CNC[C@H]2C1 | – | – | – | IC50 [4]: 0.0156 µM
O=C(Oc1cccc(Cl)c1)N1CCN2CCC1CC2 | 3.5 | 77 | 32 | –
Cc1ccc(OC(=O)N2CCN3CCC2CC3)cc1 | – | 202 | 178 | –
Cc1cc(OC(=O)N2CCN3CCC2CC3)ccc1Br | 7.22 | 83 | 50 | IC50 [4]: 4.02 µM
O=C(Oc1ccc(Cl)c(F)c1)N1CCN2CCC1CC2 | 6.98 | 110 | 86 | IC50 [4]: 9.96 µM
O=C(OCc1ccccc1)N1CCN2CCC1CC2 | – | – | 3350 | –
O=C(Oc1ccc(F)cc1)N1CCN2CCC1CC2 | 1.78 | 100 | 537 | –
O=C(Oc1cccc(-c2ccccc2)c1)N1CCN2CCC1CC2 | – | 9 | 9 | –
O=C(Oc1ccc(-c2ccccc2)cc1)N1CCN2CCC1CC2 | – | 111 | 215 | –
Cc1cccc(OC(=O)N2CCN3CCC2CC3)c1 | – | 46 | 25 | –
O=C(Oc1ccc(Br)cc1)N1CCCN2CCC1CC2 | > 10 | 27 | 383 | –
CN1CCCN(C(=O)Oc2ccc(Br)cc2)CC1 | – | 10 | > 5710 | –
O=C(c1ccccc1)c1cc(OC(=O)N2CCN3CCC2CC3)ccc1Br | 2.04 | 201 | 16 | IC50 [4]: 1.39 µM
O=C(Oc1ccc(Cl)c(Cl)c1)N1CCN2CCC1CC2 | – | 195 | 31 | –
COc1cccc(OC(=O)N2CCN3CCC2CC3)c1 | – | 26 | 79 | –
O=C(Oc1cccc(F)c1)N1CCN2CCC1CC2 | 1.06 | 47 | 35 | –
O=C(Oc1ccccc1Cl)N1CCN2CCC1CC2 | – | – | 868 | –
O=C(Oc1ccc(-c2ccccn2)cc1)N1CCN2CCC1CC2 | – | 174 | 354 | –

Compound | IC50 [1] [µM] | Activity [2] [%] | Ki [3] [nM] | also measured
O=S(=O)(c1ccc(Br)cc1)N1CCN2CCC1CC2 | – | – | > 4720 | –
C[C@@H]1CN(C(=O)Oc2ccc(Br)cc2)CCN1 | – | < 0.1 | > 5000 | –
O=C(Oc1ccc(Oc2ccccc2)cc1)N1CCN2CCC1CC2 | – | 241 | 212 | –
O=C(Oc1ccc(-c2cccnc2)cc1)N1CCN2CCC1CC2 | > 5 | 189 | 203 | –
O=C(Oc1cccc(Oc2ccccc2)c1)N1CCN2CCC1CC2 | – | 40 | 13 | –
O=C(Nc1ccc(Br)cc1)OC1CN2CCC1C2 (configuration not stated) [QUINUCLIDINE CARBAMATE] | – | 90 | – | –
O=C(Oc1ccccc1Br)N1CCN2CCC1CC2 | – | – | 725 | –
O=C(Cc1ccc(Br)cc1)N1CCN2CCC1CC2 | – | 1.7 | > 5000 | –
O=C(Oc1ccc(Br)cc1)N1CCN2CCC1CC2 [SSR180711] | > 5 | 158 | – | concentration at 1 h [5]: 648 ng/mL; logD [6]: 2.1; Kp at 1 h [7]: 9.1; solubility [8]: > 65 µg/mL; concentration at 1 h [9]: 5460 ng/g; CLint scaled at 1 µM [10]: < 6.8 mL/min/kg; IC50 [11]: > 3.16 µM; concentration at 1 h [12]: 774 nM; IC50 [4]: > 6.48 µM; inhibition at 10 µM (hERG (KCNH2)): 46%
O=C(c1ccccc1)c1ccc(OC(=O)N2CCN3CCC2CC3)cc1 | – | 35 | 95 | –
O=C(Oc1cccc(Br)c1)N1CCN2CCC1CC2 | – | 70 | 9.5 | –
O=C(Oc1ccc(Br)cc1)N1CCN2CCC(CC2)C1 | > 10 | – | 763 | –
S=C(Oc1ccccc1)N1CCN2CCC1CC2 | – | 28 | 749 | –
COc1ccc(OC(=O)N2CCN3CCC2CC3)cc1 | – | 126 | 201 | –
O=C(Nc1ccc(Br)cc1)N1CCN2CCC1CC2 | – | – | 328 | –
O=C(c1ccccc1)c1cccc(OC(=O)N2CCN3CCC2CC3)c1 | 2.61 | 98 | 11 | –
O=C(Oc1ccccc1)N1CCN2CCC1CC2 | 1.04 | 99 | 739 | –
O=C(Oc1ccc2ccccc2c1)N1CCN2CCC1CC2 | 9.88 | 175 | 23 | concentration at 1 h [5]: 463 ng/mL; logD [6]: 2.3; Kp at 1 h [7]: 11.6; solubility [8]: > 65 µg/mL; concentration at 1 h [9]: 5290 ng/g; CLint scaled at 1 µM [10]: 12 mL/min/kg; IC50 [11]: > 3.16 µM; concentration at 1 h [12]: 343 nM; IC50 [4]: 4.91 µM; inhibition at 10 µM (hERG (KCNH2)): 8%
O=C(Oc1ccc(-c2ccncc2)cc1)N1CCN2CCC1CC2 | – | 191 | 207 | –
O=C(Oc1ccc(Br)c(Cl)c1)N1CCN2CCC1CC2 | 7.12 | 203 | 33 | IC50 [4]: 2.09 µM
